Columns and labels:
A2780 [1] = assay: Cytotoxicity against human A2780 cells assessed as growth inhibition; type: functional, cell-based
Method in brief: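 Drug-sensitive A2780 human ovarian cancer cell line; antiproliferative activity determined per a previously described protocol.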

[2] = Cytotoxicity against human H522-T1 cells assessed as growth inhibition after 96 hrs by CellTiter-Glo luminescence assay; type: functional, cell-based; conditions: H522-T1, 96 h
Method in brief: (§1)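 Antiproliferative activity was determined against the A2058 melanoma and H522-T1 lung cancer cell lines.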

A2058 [3] = assay: Cytotoxicity against human A2058 cells assessed as growth inhibition after 96 hrs by CellTiter-Glo luminescence assay; type: functional, cell-based; conditions: A2058, 96 h; method in brief: as §1
A2058 [4] = assay: Selectivity ratio of IC50 for human A2780 cells to IC50 for human A2058 cells; type: functional
A2780 [5] = assay: Selectivity ratio of IC50 for human A2780 cells to IC50 for human H522-T1 cells; type: functional

SMILES	IC50 (A2780 [1])	IC50 [2]	IC50 (A2058 [3])	Ratio IC50 (A2058 [4])	Ratio IC50 (A2780 [5])
COc1ccc(C[C@H]2COc3cc(OC)c(OC)c(OC)c3C2=O)cc1	1350 nM	740 nM	690 nM		
COc1cc2c(c(OC)c1OC)C(=O)[C@@](O)(Cc1ccc3c(c1)OCO3)CO2 [URGINEANIN D]	350 nM	430 nM	380 nM		
C[C@]12CC[C@H]3[C@@H](CCC4=C[C@@H](O[C@@H]5O[C@H](CO)[C@@H](O)[C@H](O)[C@H]5O)CC[C@@]43C=O)[C@@]1(O)CC[C@@H]2c1ccc(=O)oc1	24 nM	34 nM	48 nM		
COc1cc2c(c(OC)c1OC)C(=O)[C@@](O)(Cc1ccc(O)cc1)CO2	3400 nM	6780 nM	> 10000 nM		
CC(=O)O[C@@H]1C[C@]2(O)[C@@H]3CCC4=C[C@@H](O[C@@H]5O[C@H](CO)[C@@H](O)[C@H](O)[C@H]5O)CC[C@]4(C=O)[C@H]3CC[C@]2(C)[C@H]1c1ccc(=O)oc1	11 nM	44 nM	60 nM		
COc1cc2c(c(OC)c1OC)C(=O)[C@@H](Cc1ccc3c(c1)OCO3)CO2 [URGINEANIN E]	1440 nM	> 10000 nM	> 10000 nM		
COc1ccc(C[C@H]2COc3cc(O)cc(O)c3C2=O)cc1	23000 nM	> 10000 nM	> 10000 nM		
C[C@@H]1O[C@@H](O[C@H]2[C@@H](O)[C@H](O[C@@H]3C=C4CC[C@@H]5[C@H](CC[C@]6(C)[C@@H](c7ccc(=O)oc7)CC[C@]56O)[C@@]4(C)CC3)O[C@@H](C)[C@@H]2O[C@@H]2O[C@H](CO)[C@@H](O)[C@H](O)[C@H]2O)[C@H](O)[C@H](O)[C@H]1O	111 nM	110 nM	180 nM		
CC[C@]1(O)C[C@@H]2CN(CCc3c([nH]c4ccccc34)[C@@](C(=O)OC)(c3cc4c(cc3OC)N(C)[C@H]3[C@@](O)(C(=O)OC)[C@H](OC(C)=O)[C@]5(CC)C=CCN6CC[C@]43[C@@H]65)C2)C1 [VINBLASTINE]		5.2 nM	3.7 nM		
C[C@@H]1O[C@@H](O[C@H]2[C@@H](O)[C@H](O[C@@H]3C=C4CC[C@@H]5[C@H](CC[C@]6(C)[C@@H](c7ccc(=O)oc7)CC[C@]56O)[C@@]4(C=O)CC3)O[C@@H](C)[C@@H]2O[C@@H]2O[C@H](CO)[C@@H](O)[C@H](O)[C@H]2O)[C@H](O)[C@H](O)[C@H]1O	41 nM	51 nM	76 nM		
COc1ccc(C[C@@]2(O)COc3cc(OC)c(OC)c(OC)c3C2=O)cc1	320 nM	71 nM	68 nM	5	5

Reference: ChEMBL document CHEMBL2375271, “Antiproliferative Homoisoflavonoids and Bufatrienolides from Urginea depressa” (J Nat Prod, 2013)
